Columns and labels:
Hepatitis C virus = assay: Inhibition of HCV 1b in Huh7 cells by replicon assay; assay type: functional, organism-based, Hepacivirus hominis; details: Huh-7
How it was run: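 Huh-7-derived line 2209-23 stably carrying a bicistronic HCV genotype 1b replicon with a renilla luciferase reporter. Replication was read out by the reporter. The EC50 is the concentration reducing HCV replication by 50%.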

[1] = Cytotoxicity activity against Huh7 cells by WST assay; assay type: cell-based, Huh-7; details: human
How it was run: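 Cytotoxicity was read out as the CC50, the concentration lowering cell viability by 50%, from a WST viability readout. Cells were the HCV replicon cell line 2209-23, derived from Huh-7 and carrying a stable genotype 1b bicistronic replicon with a renilla luciferase reporter.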

Compound	EC50 (Hepatitis C virus) [µM]	CC50 [1] [µM]
C[C@H](NP(=O)(OC[C@@]1(N=[N+]=[N-])O[C@@H](n2cnc3c(N)ncnc32)[C@H](O)[C@@H]1O)Oc1cccc2ccccc12)C(=O)OC(C)(C)C (some centres undefined)	> 100	> 100
C[C@H](NP(=O)(OC[C@@]1(N=[N+]=[N-])O[C@@H](n2cnc3c(N)ncnc32)[C@H](O)[C@@H]1O)Oc1cccc2ccccc12)C(=O)OCc1ccccc1 (some centres undefined)	0.22	> 100
CCOC(=O)[C@H](C)NP(=O)(OC[C@@]1(N=[N+]=[N-])O[C@@H](n2cnc3c(N)ncnc32)[C@H](O)[C@@H]1O)Oc1cccc2ccccc12 (some centres undefined)	0.59	> 100
C[C@H](NP(=O)(OC[C@@]1(N=[N+]=[N-])O[C@@H](n2cnc3c(N)ncnc32)[C@H](O)[C@@H]1O)Oc1ccccc1)C(=O)OCc1ccccc1 (some centres undefined)	4	> 100

More lines, main results first:

EC50 (Hepatitis C virus) [µM]	Compound	CC50 [1] [µM]
1.5	CCOC(=O)[C@H](C)NP(=O)(OC[C@@]1(N=[N+]=[N-])O[C@@H](n2cnc3c(N)ncnc32)[C@H](O)[C@@H]1O)Oc1ccccc1 (some centres undefined)	> 100
> 100	C[C@H](NP(=O)(OC[C@@]1(N=[N+]=[N-])O[C@@H](n2cnc3c(N)ncnc32)[C@H](O)[C@@H]1O)Oc1ccccc1)C(=O)OC(C)(C)C (some centres undefined)	> 100
> 100	[N-]=[N+]=N[C@]1(CO)O[C@@H](n2cnc3c(N)ncnc32)[C@H](O)[C@@H]1O	> 100

— ChEMBL document CHEMBL1137567, “First example of phosphoramidate approach applied to a 4'-substituted purine nucleoside (4'-azidoadenosine): conversion of an inactive nucleoside to a submicromolar compound versus hepatitis C virus” (J Med Chem, 2007)
